According to PubChem BioAssay AID1617 (Sanford-Burnham Center for Chemical Genomics, 2009):
Calls of active or inactive are those of the source.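 The calls were made as follows: active = compound at least 90% bound to plasma protein at 1 µM; inactive = the rest.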

Tested on: human plasma protein binding, RED dialysis, LC/MS/MS
Test: fraction bound to human plasma proteins – biochemical, rapid equilibrium dialysis, LC/MS/MS, ADME assay, late-stage follow-up (AID 1617)
Conditions: stronger effect = higher value
Summary of the method: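 Material: spiked plasma, equilibrium dialysis; buffer or medium: Isotonic PBS, pH 7.4; compound dosing: two single doses, 1 and 10 µM final, 0.1% DMSO; timing: 4 h dialysis, 37 °C, shaken; technique: LC/MS/MS of matrix-matched buffer-side and plasma-side aliquots; read-out basis: percent bound, 100 minus free percentage from buffer-to-plasma concentration ratio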

plasma protein bound (at 1 µM): 27.9% (inactive)
plasma protein bound (percent bound, at 10 µM): 16.8%
Compound: Cc1cc(OCC(=O)Nc2ncn[nH]2)ccc1Cl
